By EC50 is commonly meant the concentration needed to bring the measured effect to its halfway point. High values mean weaker potency, low ones greater potency. As a reminder, the IC50 is the point on the concentration scale where inhibition reaches its midpoint. As a reminder, the half-life is how long it takes for the measured level to halve. One may read the AUC as the area under the concentration-time curve, a measure of exposure. By Cmax is commonly meant the highest concentration seen after dosing.

In one data set the test system is Hepatitis C virus. Nature of the data set: Inhibition of hepatitis C virus in a cell based HCV replicon assay. The format is functional, organism-based, Hepacivirus hominis.
Data set [1] in a line: Inhibitory concentration against hepatitis C virus NS3 protease. Also on record: species or system Hepacivirus hominis.
A short description of data set [2]: Half-life period in rats after intravenous administration at 5 mg/kg. It counts as ADME, organism-based. Also on record: dose 5 mg/kg, route intravenous. The following applies: rat, in vivo. The procedure, abridged:
(§1)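 Rats received an intravenous bolus of 5 mg/kg in PEG400/water (70:30). Half-life, Vss and plasma clearance were taken from plasma levels. Bioavailability was derived by comparison with oral gavage dosing at 20 mg/kg in the same vehicle.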

The nature of data set [3]: Area under the plasma concentration-time curve in rats after oral administration at 20 mg/kg. It counts as ADME, organism-based. Also on record: dose 20 mg/kg, route oral. The following applies: rat. The procedure, abridged:
(§2)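 Rats dosed by oral gavage at 20 mg/kg in PEG400/water (70:30). Cmax and AUC0-∞ were taken from the plasma concentration–time profile.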

Data set [4] can be described thus: Maximum plasma concentration in rats following oral administration at 20 mg/kg. The format is ADME, organism-based. Also on record: dose 20 mg/kg, route oral. The following applies: rat. In a few lines: as §2
For data set [5], the system named is Rattus norvegicus. Kind of data set: Bioavailability in rat (dose 5 mg/kg i.v.). The format is functional, organism-based. In a few lines: as §1
Data set [6] is described as follows: Area under the plasma concentration-time curve in rats following oral administration at 20 mg/kg. It counts as ADME, organism-based. The arrangement: dose 20 mg/kg, route oral. Particulars: rat. In a few lines:
as §2

The nature of data set [7]: Half-life from rat plasma at a single oral dose of 25 mg/kg. The format is ADME, organism-based. Also on record: dose 25 mg/kg, route oral.
Data set [8] is described as follows: Area under the plasma concentration-time curve in rats after oral administration at 25 mg/kg. Also on record: dose 25 mg/kg, route oral. It counts as ADME, organism-based. The following applies: rat, read-out: AUC 0-infinity.
Data set [9] has as its system Rattus norvegicus. Nature of the data set: Bioavailability from rat plasma at a single oral dose of 25 mg/kg. It counts as ADME, organism-based. Particulars: in vivo.
Data set [10] is described as follows: Vss was determined. The format is ADME, organism-based. Particulars: rat, in vivo; read-out: Vss. The procedure, abridged: as §1
Data set [11] in a line: Maximum plasma concentration in rats after oral administration at 20 mg/kg. The format is ADME, organism-based. Also on record: dose 20 mg/kg, route oral. The following applies: rat. In a few lines:
as §2

Data set [12] has as its system Rattus norvegicus. Nature of the data set: Plasma clearance after intravenous administration at 5 mg/kg in rats. It counts as functional. The procedure, abridged:
as §1

For the molecule `COc1ccc2c(O[C@@H]3C[C@H]4C(=O)N[C@]5(C(=O)O)C[C@H]5/C=C\CCCCC[C@H](NC(=O)OC(C)(C)C)C(=O)N4C3)cc(-n3cccn3)nc2c1`, the EC50 in the data set on Hepatitis C virus turned out to be 3.9 nM. The molecule also showed a 50% inhibitory concentration (IC50) in data set [1] of 5.5 nM.

In the data set with Hepatitis C virus, `COc1ccc2c(O[C@@H]3C[C@H]4C(=O)N[C@]5(C(=O)O)C[C@H]5/C=C\CCCCC[C@H](NC(=O)OC(C)(C)C)C(=O)N4C3)cc(-n3ccc(C)n3)nc2c1` displayed a concentration giving a half-maximal response (EC50) of 4 nM. Besides, half-maximal inhibition in [1] (IC50) required 3 nM.

Regarding `COc1ccc2c(O[C@@H]3C[C@H]4C(=O)N[C@]5(C(=O)O)C[C@H]5/C=C\CCCCC[C@H](NC(=O)OC(C)(C)C)C(=O)N4C3)cc(-n3cnc(C)c3)nc2c1`, the response with Hepatitis C virus was half-maximal at 39 nM (EC50). 14 nM corresponded to half-maximal inhibition in [1] (IC50).

In the data set on Hepatitis C virus, `C=C[C@@H]1C[C@]1(NC(=O)[C@@H]1C[C@@H](Oc2cc(-c3ccccc3)nc3ccccc23)CN1C(=O)[C@@H](NC(=O)[C@@H](NC(=O)[C@@H](CCC(=O)O)NC(=O)[C@H](CC(=O)O)NC(C)=O)c1ccccc1)C(C)(C)C)C(=O)O` registered a 50% effective concentration (EC50) of 1900 nM. The 50% inhibitory concentration (IC50) in data set [1] turned out to be 0.5 nM.

`COc1ccc2c(O[C@@H]3C[C@H]4C(=O)N[C@]5(C(=O)O)C[C@H]5/C=C\CCCCC[C@H](NC(=O)N[C@H](C)C(C)(C)C)C(=O)N4C3)cc(-c3csc(NC(C)=O)n3)nc2c1`: the EC50 with Hepatitis C virus was found to be 20 nM. In data set [1], 1.4 nM corresponded to half-maximal inhibition (IC50).

As to `COc1ccc2c(O[C@@H]3C[C@H]4C(=O)N[C@]5(C(=O)O)C[C@H]5/C=C\CCCCC[C@H](NC(=O)OC5CCC5)C(=O)N4C3)cc(-c3csc(NC(C)=O)n3)nc2c1`, the midpoint of the response with Hepatitis C virus, the EC50, lay at 0.6 nM. In data set [1], this molecule returned a 50% inhibitory concentration (IC50) of 2.8 nM.

Regarding `CNc1nc(-c2cc(O[C@@H]3C[C@H]4C(=O)N[C@]5(C(=O)O)C[C@H]5/C=C\CCCCC[C@H](NC(=O)OC5CCCC5)C(=O)N4C3)c3ccc(OC)cc3n2)cs1`, in the data set with Hepatitis C virus, the EC50 was found to be 0.8 nM. In addition, the 50% inhibitory concentration (IC50) in data set [1] stood at 2.5 nM.

In turn, `COc1ccc2c(O[C@@H]3C[C@H]4C(=O)N[C@]5(C(=O)O)C[C@H]5/C=C\CCCCC[C@H](NC(=O)OC(C)(C)C)C(=O)N4C3)cc(-c3csc(NC(C)=O)n3)nc2c1` had a half-life in data set [2] of 48 min. Further, the AUC in [3] was determined as 0.3 µM·h. This molecule also came in with an EC50 in the data set on Hepatitis C virus of 4.5 nM. The molecule also returned an IC50 in [1] of 4.8 nM. This molecule also registered a maximum concentration (Cmax) in [4] of 0.3 µM. Besides, in the data set with Rattus norvegicus [5], the bioavailability was determined as 8%.

Molecule `COc1ccc2c(O[C@@H]3C[C@H]4C(=O)N[C@]5(C(=O)O)C[C@H]5/C=C\CCCCC[C@H](NC(=O)OC(C)(C)C)C(=O)N4C3)cc(-c3csc(N)n3)nc2c1` gave an EC50 with Hepatitis C virus of 3.2 nM. In [1], this molecule displayed a half-inhibitory concentration (IC50) of 5.5 nM.

The molecule `COc1ccc2c(O[C@@H]3C[C@H]4C(=O)N[C@]5(C(=O)O)C[C@H]5/C=C\CCCCC[C@H](NC(=O)OC(C)(C)C)C(=O)N4C3)cc(-n3cc(C)cn3)nc2c1` returned an EC50 with Hepatitis C virus of 20 nM. The molecule also registered an IC50 in data set [1] of 22 nM.

Turning to `CNc1nc(-c2cc(O[C@@H]3C[C@H]4C(=O)N[C@]5(C(=O)O)C[C@H]5/C=C\CCCCC[C@H](NC(=O)OC(C)(C)C)C(=O)N4C3)c3ccc(OC)cc3n2)cs1`, the concentration for a half-maximal effect (EC50) in the data set with Hepatitis C virus amounted to 6 nM. This molecule displayed an IC50 in [1] of 6.4 nM.

Regarding `CCNc1nc(-c2cc(O[C@@H]3C[C@H]4C(=O)N[C@]5(C(=O)O)C[C@H]5/C=C\CCCCC[C@H](NC(=O)OC5CCCC5)C(=O)N4C3)c3ccc(OC)cc3n2)cs1`, the AUC in data set [6] amounted to 7.2 µM·h. Besides, the EC50 with Hepatitis C virus was found to be 1 nM. Further, inhibition in data set [1] was half-maximal at 2.9 nM (IC50). In data set [4], this molecule returned a Cmax of 1 µM.

In [7], `COc1ccc2c(O[C@@H]3C[C@H]4C(=O)N[C@]5(C(=O)O)C[C@H]5/C=C\CCCCC[C@H](NC(=O)OC(C)(C)C)C(=O)N4C3)cc(-c3ccccc3)nc2c1` showed a half-life of 24 min. Besides, the exposure (AUC) in [8] stood at 0.2 µM·h. The EC50 with Hepatitis C virus was 77 nM. Moreover, half-maximal inhibition in [1] (IC50) required 11 nM. The molecule also had a F in the data set on Rattus norvegicus [9] of 2%.

Turning to `COc1ccc2c(O[C@@H]3C[C@H]4C(=O)N[C@]5(C(=O)O)C[C@H]5/C=C\CCCCC[C@H](NC(=O)OC5CCCC5)C(=O)N4C3)cc(-n3cccc3)nc2c1`, a half-maximal response in the data set on Hepatitis C virus (EC50) required 3.4 nM. Also, it took 3.6 nM to reach half-maximal inhibition in data set [1] (IC50).

`COc1ccc2c(O[C@@H]3C[C@H]4C(=O)N[C@]5(C(=O)O)C[C@H]5/C=C\CCCCC[C@H](NC(=O)OC5CCCC5)C(=O)N4C3)cc(-c3csc(N)n3)nc2c1` returned a 50% effective concentration (EC50) in the data set with Hepatitis C virus of 1.6 nM. Further, the half-inhibitory concentration (IC50) in [1] was 3.5 nM.

Turning to `COc1ccc2c(O[C@@H]3C[C@H]4C(=O)N[C@]5(C(=O)O)C[C@H]5/C=C\CCCCC[C@H](NC(=O)OC5CCCC5)C(=O)N4C3)cc(-c3csc(NC(C)C)n3)nc2c1` [CILUPREVIR], the half-life in data set [2] was 78 min. Moreover, in [3], the exposure (AUC) was determined as 12.5 µM·h. For the same molecule, the Vd in data set [10] stood at 1 L/kg. The same molecule gave a concentration for half-maximal inhibition (IC50) in data set [1] of 3 nM. Moreover, in data set [11], the peak level (Cmax) was 2.5 µM. Also, the C1 in the data set on Rattus norvegicus [12] is 0.78 L/h/kg. The bioavailability in the data set with Rattus norvegicus [5] is 42%.

Molecule `C=C[C@@H]1C[C@]1(NC(=O)C1CC(Oc2cc(-c3ccccc3)nc3ccccc23)CN1C(=O)[C@@H](NC(=O)[C@@H](NC(C)=O)c1ccccc1)C(C)C)C(=O)O` (single isomer, unassigned) had an IC50 in data set [1] of 13 nM.

The molecule `COc1ccc2c(O[C@@H]3C[C@H]4C(=O)N[C@]5(C(=O)O)C[C@H]5/C=C\CCCCC[C@H](NC(=O)OC5CCCC5)C(=O)N4C3)cc(-n3ccc(C)n3)nc2c1` showed a half-maximal effective concentration (EC50) in the data set on Hepatitis C virus of 1.2 nM. Besides, in data set [1], the IC50 was determined as 2.2 nM.

`C=C[C@@H]1C[C@]1(NC(=O)C1CC(Oc2ccnc3ccccc23)CN1C(=O)[C@@H](NC(=O)[C@@H](NC(C)=O)c1ccccc1)C(C)C)C(=O)O` (single isomer, unassigned): in data set [1], the IC50 stood at 170 nM.

With `COc1ccc2c(O[C@@H]3C[C@H]4C(=O)N[C@]5(C(=O)O)C[C@H]5/C=C\CCCCC[C@H](NC(=O)OC(C)(C)C)C(=O)N4C3)cc(-n3cccc3)nc2c1`, the EC50 with Hepatitis C virus was determined as 9.5 nM. Besides, the concentration for half-maximal inhibition (IC50) in [1] was found to be 5.1 nM.

Turning to `COc1ccc2c(O[C@@H]3C[C@H]4C(=O)N[C@]5(C(=O)O)C[C@H]5/C=C\CCCCC[C@H](NC(=O)OC(C)(C)C)C(=O)N4C3)cc(-n3ccnc3)nc2c1`, in the data set on Hepatitis C virus, it took 13 nM to reach a half-maximal effect (EC50). In data set [1], this molecule showed a concentration for half-maximal inhibition (IC50) of 4.7 nM.

In the case of `COc1ccc2c(O[C@@H]3C[C@H]4C(=O)N[C@]5(C(=O)O)C[C@H]5/C=C\CCCCC[C@H](NC(=O)OC(C)(C)C)C(=O)N4C3)ccnc2c1`, in the data set on Hepatitis C virus, the EC50 amounted to 1200 nM. The same molecule showed an IC50 in data set [1] of 24 nM.

For `COc1ccc2c(O[C@@H]3C[C@H]4C(=O)N[C@]5(C(=O)O)C[C@H]5/C=C\CCCCC[C@H](NC(=O)OC5CCCC5)C(=O)N4C3)cc(-c3csc(NC(C)=O)n3)nc2c1`, in the data set on Hepatitis C virus, the concentration giving a half-maximal response (EC50) stood at 0.4 nM. The molecule also displayed a 50% inhibitory concentration (IC50) in [1] of 2.5 nM.

With `COc1ccc2c(O[C@@H]3C[C@H]4C(=O)N[C@]5(C(=O)O)C[C@H]5/C=C\CCCCC[C@H](NC(=O)OC(C)(C)C)C(=O)N4C3)cc(-c3nnc(C)o3)nc2c1`, the EC50 in the data set on Hepatitis C virus amounted to 200 nM. In data set [1], this molecule had a concentration for half-maximal inhibition (IC50) of 12 nM.

`COc1ccc2c(O[C@@H]3C[C@H]4C(=O)N[C@]5(C(=O)O)C[C@H]5/C=C\CCCCC[C@H](NC(=O)OC5CCCC5)C(=O)N4C3)cc(-n3cccn3)nc2c1` registered an EC50 with Hepatitis C virus of 1.1 nM. This molecule yielded a concentration for half-maximal inhibition (IC50) in data set [1] of 2.2 nM.

The record behind these values is ChEMBL document CHEMBL1148447, “Structure-activity study on a novel series of macrocyclic inhibitors of the hepatitis C virus NS3 protease leading to the discovery of BILN 2061” (J Med Chem, 2004).
